Measurements reported in PubChem BioAssay AID552 (SRMLSC, 2006).
Among all 20,000 compounds or so, about 10 (0.05%) were called active. The full list was thinned out, with actives kept by preference. Unmarked numbers belong to inactive results. Cut-off read from the data, not from the text of the source: active = inhibition above about 40%; inactive = the rest.

Experiment: growth inhibitors of wild type E. coli, primary screen, strain BW25113 wild type, absorbance readout (AID 552);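 note: bacteria exposed to compound for 20 hours at 37 °C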
Settings: OD600, at 10 µM, active compounds read high
Summary of the method: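 Assay system: Bacterial strain in a whole-cell growth screen | Amount: Inoculum from a 1:1000 dilution of a 1.5 h subculture | Detection: Absorbance at 615 nm as a measure of bacterial growth | Timing: 20 h exposure, 37 °C | Buffer or medium: LB plus kanamycin 50 µg/mL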

SMILES	inhibition [%]
COc1ccc(CC(=O)Nc2c3c(nn2-c2cccc(Cl)c2)CS(=O)C3)cc1 (centres undefined)	13.4
CC(C)(C)C(=O)CCN1C(=O)C2(OCCO2)c2ccccc21	11.1
O=C(NCCc1ccccn1)c1ccc(COc2ccccc2)o1	15
Nc1nc(SCCOc2ccccc2)n[nH]1	6.28
Cc1ccc(SCCN2C(=O)NC(C)(C)C2=O)cc1	4.35
CCc1ccccc1NC(=O)CSc1nnc([C@@H](NC(=O)OC(C)(C)C)C(C)CC)o1 (some centres undefined)	-15.5
O=C(Nc1nn(Cc2ccccc2F)cc1Br)c1cccs1	-14.1
CC1(C)CC(=O)C=C(NCc2ccncc2)C1	-1.29
COc1ccc2c(CC(=O)Nc3nnc(C4CC4)s3)coc2c1	-3.61
CCCOc1ccc(NC(=O)C2CCCNC2=O)cc1 (centres undefined)	-30.8
CCS(=O)(=O)NCCc1ccc(OC)c(OC)c1	-17.9
CCCC1CC(C)(C(=O)Cn2[nH]c(=O)ccc2=O)OC1=O (centres undefined)	19.6
Cc1cc(C(=O)NCCCc2ccccc2)no1	-3.97
CCN1CCN(C(=O)CN(C)S(=O)(=O)c2ccc(OC)cc2)CC1	-16.9
Cc1nc(C)c(C(=O)Nc2ccc(C)c(F)c2)o1	-3.6
CCN(Cc1nc2ccccc2c(=O)[nH]1)Cc1cc(=O)oc2cc(C)c(C)cc12	-2.52
COc1ccccc1C(=O)n1nc(-c2ccccc2)nc1N	-5.43
O=C(Nc1ccccc1N1CCCCC1)c1cccc(F)c1	0.18
O=C(CS(=O)(=O)Cc1ccccc1)Nc1cccnc1	6.45
COC(=O)COc1ccc2oc(=O)cc(C)c2c1	-18.5
O=C(Cc1nn[nH]n1)NCCC1=CCCCC1	17.3
COCCn1c(CN(Cc2ccccc2)Cc2ccccc2)nc2c1c(=O)n(C)c(=O)n2C	12.3

SMILES	inhibition [%]
Cn1c(=O)n(C)c2cc(C(=O)Nc3ccc4c(c3)OCO4)ccc21	-11.7
COc1cccc(-c2nc(S(=O)(=O)c3ccccc3)c(N3CCOCC3)o2)c1	7.07
CCCCSc1nnc(-c2ccc(NC(=O)CC)cc2)n1C	-21.9
CCCOc1ccccc1-c1nc(SCCC(=O)O)n[nH]1	-18.4
CC(=O)Nc1ccc(S(=O)(=O)Nc2nc3n(n2)C(c2ccccc2)CC(=O)N3)cc1 (centres undefined)	-1.04
CCC(C)n1[nH]c(=O)c2c(C)cc(C)nc21 (centres undefined)	5.71
COCCn1c(C)cc(C(=O)CSc2ncnc3sc4c(c23)CCC4)c1C	2.06
O=C(Nc1ccccc1)N(Cc1cccnc1)Cc1ccco1	-3.67
COC(=O)Nc1ccc(S(=O)(=O)N(C)CC(F)(F)C(F)F)cc1	-3.1
Cc1cc(C)n(C(=O)c2ccc(S(=O)(=O)N3CCCC3)cc2)n1	-20.2
Cc1ccc(-c2noc(-c3ccccc3C(=O)NCC3CCCO3)n2)cc1 (centres undefined)	8.67
O=S(=O)(N1CCOCC1)N1CCN(c2ccccc2F)CC1	-11.7
NC(=O)CSc1oc(-c2cccs2)nc1S(=O)(=O)c1ccccc1	-19.6
CCOc1ccc(-c2nnn(CC(=O)N3CCN(c4ccc(F)cc4)CC3)n2)cc1OCC	-5.75
O=C(O)[C@@H]1CCCN1c1ncnc2sc3c(c12)CCC3	5
CCOC(=O)CC1C(=O)NCCN1C(=O)COc1ccc(Br)cc1C (centres undefined)	-24.8
CC(C)COC(=O)C1C2C=CC3(CN(C(C)c4ccc(Br)cc4)C(=O)C13)O2 (centres undefined)	15.3
O=C1CSC(c2cccc(F)c2)N1c1ccccc1F (centres undefined)	6.64
O=C(CSc1nc(-c2ccco2)cc(C(F)(F)F)n1)N1CCc2ccccc2C1	-19.6
CC(=NCc1ccc2c(c1)OCO2)C1=C(O)c2ccccc2C1=O	5.88
Cc1ccc(C(=O)NCC2CCCO2)o1 (centres undefined)	-6.23
CCOC(=O)c1cnc2sccn2c1=O	-15.3

SMILES	inhibition [%]
Cc1ccc(C)c(S(=O)(=O)N2CC(=O)Nc3ccccc32)c1	-14.8
Cc1nonc1NC(=O)c1ccccc1Br	-2.2
CCCn1c(C(O)c2cc(OC)ccc2OC)nc2ccccc21 (centres undefined)	-24.6
COc1ccc(S(=O)(=O)N2CCCC2)c(C)c1C	-7.21
O=C(COc1ccc(F)cc1)N(CC1=CCS(=O)(=O)C1)c1ccccc1	-20.6
Cc1ccc(S(=O)(=O)NCc2nc3ccccc3c(=O)n2N)cc1	-21.5
CCCCn1c(CN2CCN(CCO)CC2)nc2ccccc21	-3.29
N#CC1=C(N)C(C#N)(C#N)[C@H](c2ccsc2)[C@H]2COCC=C12	-0.035
COc1ccc(-c2nc(SCC(=O)N3CCOCC3)n[nH]2)cc1	-14
O=C(COc1ccccc1F)NC1CC1	-9.95
COc1ccc(NC(=O)CCNC(=O)Cn2ccc3ccccc3c2=O)c(OC)c1	-0.805
Cc1cc(C)nc(SCc2nnc(SCC(=O)Nc3ncc(C)s3)n2Cc2ccco2)n1	-3.82
COc1ccc(C(=O)Nc2cccnc2)cc1C(=O)Nc1cccnc1	1.96
CCOC(=O)c1c(C)oc2ccc(OCC(=O)N(CC)CC)cc12	-3.67
Cc1cc(C)c(C#N)c(SCc2[nH]nc3c2C(c2ccccc2)C(C#N)=C(N)O3)n1 (centres undefined)	-3.73
CCCCN(CC)CCCNC(=O)CS(=O)(=O)Cc1nc(-c2cccc(OC)c2)oc1C	4.26
CC12CCC(C(=O)N3CCN(c4ncccn4)CC3)(c3nc4ccccc4nc31)C2(C)C (centres undefined)	-25.6
CN(C)CCNC(CC(=O)Nc1ccc(Cl)c(Cl)c1)C(=O)O (centres undefined)	-14.6
CCOC(=O)c1cc(NC(=O)c2cccnc2)cc(C(=O)OCC)c1	-7.79
CC1=C(C(=O)Nc2ccccc2)C(c2cccs2)C(C#N)=C(SCC#N)N1 (centres undefined)	7.71
